Experimental data taken from PMC5815365 (Molecular pharmaceutics, 2016).
Several values for one entry are separate records, joined by “and”; a condition that tells them apart may be missing. Identical values can stand only once. Counter-ions that a name gives are not always drawn. Like-named read-outs stand apart in the source and are kept apart here.

Assays:
[1] = Partition coefficient in n-octanol and water, measured by NIR fluorescence; format: physicochemical; settings: octanol–water partitioning measured with NIRF
Summary of the method: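 Compound (5 nmol) was shaken 10 min in 0.6 mL n-octanol plus 0.6 mL water (final 4.15 μM, within the linear fluorescence range), then centrifuged at 10,000 rpm for 5 min. Triplicate 100 μL aliquots of each layer were imaged on IVIS (Ex/Em 745/820 nm) as ROI average radiance. log P = log(octanol/water intensity), corrected by a per-probe solvent factor; mean and SD reported.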

MCF-7 xenografts [2] = assay: In vivo NIRF imaging of tumor uptake in nude mice bearing MCF-7 xenografts; settings: for retention of fluorescence in tumors: two days after injection
Summary of the method: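 Nude mice with estradiol-supported MCF-7 mammary fat-pad xenografts (about 150 mm3) received 17 nmol dye i.p. (n = 3). They were imaged under 2% isoflurane at serial time points up to 8 days on IVIS (Ex 740/Em 820 nm, auto exposure, F-stop 2). Tumor ROI radiance (p/s/cm2/sr) was background-subtracted using another body region and normalized to tumor volume.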

MCF-7 xenografts [3] = assay: Ex vivo dye biodistribution analysis by NIRF of harvested tumors and organs; format: in vivo, mice; settings: day 2 of injection
Summary of the method: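 Ovariectomized female athymic mice carried mammary fat-pad MCF-7 xenografts (5 million cells in Matrigel, estradiol:cholesterol 1:3 implants), grown to about 150 mm3. A separate cohort received 17 nmol dye i.p. After IVIS imaging, mice were killed by ketamine/xylazine overdose at each time point. Tumor, muscle, liver, lung, heart, kidneys and skin were rinsed, dried and IVIS-imaged; organ ROIs were normalized to tumor volume.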

LTED cells = assay: Cell viability / growth inhibition by cell number count; format: cell-based, human
Summary of the method: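 LTED cells (MCF-7-derived, phenol red-free medium, charcoal-dextran stripped FBS) seeded at 60,000/well in 6-well plates and grown 2 days at 37 °C. They were then exposed to test compound for 2–5 days with 0.1% final ethanol or DMSO vehicle. Cells were saline-rinsed, nuclei released with HEPES–MgCl2 and ZAP (ethylhexadecyldimethylammonium bromide/acetic acid) and Coulter-counted. Three independent repeats, normalized to 100% viability; dose–response curves gave IC50.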

[4] = Cell viability / growth inhibition in benign breast epithelial cells; format: cell-based; settings: human, MCF-10A cells (benign breast epithelial cells)

Row | SMILES | log P [1] | time of peak uptake (NIRF) (MCF-7 xenografts [2]; 17 nmol/mouse) | fluorescence intensity disappeared (MCF-7 xenografts [2]; 8 days after injection) [%] | retention of fluorescence in tumors (MCF-7 xenografts [2]; 17 nmol/mouse) | fluorescence intensity in tumor tissue compared to muscle (MCF-7 xenografts [3]) [fold] | IC50 (LTED cells; Homo sapiens, read-out: IC50 (cell growth inhibition), LTED cells) [µM] | IC50 (LTED cells; read-out: IC50 (cell growth inhibition), LTED cells) | inhibition of cells (LTED cells; up to 75 μM) | viability at 2 days, 50 µM [4] [%]
1 | CC1(C)C(=CC=C2CCCC(C=CC3=[N+](CCCCS(=O)(=O)[O-])c4ccccc4C3(C)C)=C2Cl)N(CCCCCC(=O)O)c2ccccc21 [Compound 5, 3H-Indolium, 2-[2-[3-[2-[1-(5-Carboxypentyl)-1,3-dihydro-3,3-dimethyl-2H-indol-2-ylidene]ethylidene]-2-chloro-1-cyclohexen-1-yl]ethenyl]-3,3-dimethyl-1-(4-sulfobutyl) Inner Salt] | 0.49 | about 30 h | 80 | retained in the tumors | 8.6 |  |  |  | 
2 | CC1(C)C(/C=C/C2=C(Cl)C(=C\C=C3/N(CCCS(=O)(=O)[O-])c4ccccc4C3(C)C)/CCC2)=[N+](CCCS(=O)(=O)[O-])c2ccccc21.[Na+] [Compound 6, 3H-indolium, 2-[2-[2-chloro-3-[[1,3-dihydro-3,3-dimethyl-1-(3-sulfopropyl)-2H-indol-2-ylidene]ethylidene]-1-cyclohexen-1-yl]ethenyl]-3,3-dimethyl-1-(3-sulfopropyl)-, inner salt, sodium salt] | −1.13 |  |  | retained in the tumors | 6.3 |  |  |  | 
3 | CC1(C)C(/C=C/C2=C(Cl)C(=C/C=C3\N(CCCCCC(=O)O)c4ccccc4C3(C)C)/CCC2)=[N+](CCCCCC(=O)O)c2ccccc21 [Compound 7] | 1.35 |  |  | retained in the tumors | 4.5 |  |  |  | 
4 | CC(C)=CCC/C(C)=C/CC/C(C)=C/CSc1ccccc1C(=O)O [FTS, S-trans-trans-farnesylthiosalicylic acid] |  |  |  |  |  | ~51.3 | ~51.8 µM and < 50 µM | 70–75% | ~100
